Assay outcomes: PubChem BioAssay, several laboratories
Only some compounds are listed: those with a hit (about 2.9% of all), similar ones and a draw of the others.
CRFBP-R2 block: antagonists of CRF-BP/CRF-R2 complex, primary screen, cell-based, HEK293, calcium dye fluorescence, uHTS | CRF-induced calcium fluorescence | inhibition, % at 11.8 µM | hit rate 0.59% among 350,000 | AID 588475, 2011;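 active means inhibition of the ligand-induced calcium signal above about 50% at the single tested concentration, limit read from the data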
Tn7 DDE FP: inhibitors of Tn7 peptide binding to fibrin DD(E), primary screen, biochemical, fluorescence polarization, human fibrin, Tn7 probe; Fibrinogen beta chain (Homo sapiens), P02675; FP displacement of FITC-Tn7 peptide from fibrin DD(E); 0% = median of compound wells per plate; inhibition, % at 8.3 µM; hit rate 0.13% among 370,000; AID 720508, 2013;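 active means inhibition above the mean of compounds falling within the control limits plus 3 SD of them, cut at about 14% in these data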;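 further: 0% = plate median of compound wells and 100% = 10 µM Aha-Tn7 peptide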
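system = human fibrin DD(E) protein | quantity = DD(E) 2 µM final | medium = Tris/NaCl/CaCl2 buffer, pH 7.8 | also added = labelled Tn7 tracer, 0.1 µM | compound dosing = single point at 8.3 µM | timing = compound with protein 10 min, then 3 h after probe, room temperature | signal = FP measurement | benchmarks = Aha-Tn7 high control | repeats = one replicate per compound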
DDE Tn6 FP inh: inhibitors of Tn6 peptide binding to fibrin DD(E), primary screen, biochemical, fluorescence polarization, human fibrin, Tn6 probe. Fibrinogen beta chain (Homo sapiens), P02675. Fibrin DD(E) TRITC-Tn6 fluorescence polarization displacement. inhibition, % at 8.3 µM. hit rate 0.21% among 370,000. AID 720509, 2013;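 active means inhibition above a per-campaign cutoff: mean of compounds within control limits plus 3 SD, cut at about 15% in these data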;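 further: 0% = median of all compound wells on the plate and 100% = blocking peptide control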
CRFR2-BP ag: agonists of CRF-BP/CRF-R2 complex, primary screen, cell-based, HEK293, calcium dye fluorescence, uHTS. CRF-binding protein / CRF receptor 2 complex (human). calcium dye fluorescence (FLIPR); percent of saturating CRF peptide response. activation, % at 13.2 µM. hit rate 0.46% among 350,000. AID 588473, 2011;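 active means activation of at least 50%, plus an integration ratio under a set limit after plate pattern correction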;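 further: plate controls were neutral control wells without compound for no effect and CRF at EC100 for full effect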
KLK7 zymogen act: proKLK7 zymogen activators, primary screen, biochemical, fluorescence intensity | Kallikrein-7 (Homo sapiens), P49862 | purified proKLK7, EDANS-DABCYL substrate fluorescence; 100% is mature enzyme control, 0% vehicle | activation, % at 7 µM | hit rate 0.9% among 370,000 | AID 652039, 2013;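 active means activation above the mean of all tested compounds plus 3 SD, computed per campaign excluding outliers beyond control limits, cut at about 13% in these data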
NRP1-CendR mod: modulators of CendR peptide binding to NRP-1, primary screen, biochemical, fluorescence polarization, uHTS; Neuropilin-1 (Homo sapiens), O14786; FAM-RPARPAR peptide binding to NRP-1; inhibition, % at 25 µM; hit rate 0.85% among 360,000; AID 602438, 2012;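 active means inhibition or corrected inhibition above about 18%, plus a signal ratio from 0.5 to 1.5, limit read from the data, passing the limit was not always enough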
Target sequence (O14786 whole entry, looked up): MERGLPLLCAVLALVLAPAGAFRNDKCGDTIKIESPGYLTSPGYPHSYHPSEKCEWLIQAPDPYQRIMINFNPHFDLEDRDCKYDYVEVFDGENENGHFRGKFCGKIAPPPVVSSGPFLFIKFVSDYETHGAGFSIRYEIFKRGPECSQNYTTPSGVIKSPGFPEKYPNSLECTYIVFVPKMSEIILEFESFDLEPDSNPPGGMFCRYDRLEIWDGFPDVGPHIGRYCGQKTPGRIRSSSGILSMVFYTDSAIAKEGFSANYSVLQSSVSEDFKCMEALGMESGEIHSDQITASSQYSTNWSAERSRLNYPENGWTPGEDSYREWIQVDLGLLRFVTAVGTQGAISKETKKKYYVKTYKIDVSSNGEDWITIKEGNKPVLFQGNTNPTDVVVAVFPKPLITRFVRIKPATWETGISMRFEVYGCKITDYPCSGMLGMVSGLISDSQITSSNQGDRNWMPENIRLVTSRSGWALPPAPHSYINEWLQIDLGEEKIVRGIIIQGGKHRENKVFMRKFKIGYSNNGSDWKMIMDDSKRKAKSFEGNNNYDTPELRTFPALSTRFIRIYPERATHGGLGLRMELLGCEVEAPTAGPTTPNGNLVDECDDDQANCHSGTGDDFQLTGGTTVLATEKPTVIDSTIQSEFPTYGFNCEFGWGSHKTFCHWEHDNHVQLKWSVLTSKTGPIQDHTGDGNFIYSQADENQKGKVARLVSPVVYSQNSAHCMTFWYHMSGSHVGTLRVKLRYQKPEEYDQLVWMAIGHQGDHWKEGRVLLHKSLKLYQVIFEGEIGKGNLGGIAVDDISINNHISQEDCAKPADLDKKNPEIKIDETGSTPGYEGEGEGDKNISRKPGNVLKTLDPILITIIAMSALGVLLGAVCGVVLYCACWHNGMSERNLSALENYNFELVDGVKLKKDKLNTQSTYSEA
proKLK7 act conf: proKLK7 zymogen activators, confirmation, biochemical, fluorescence intensity, triplicate. shares compounds with KLK7 zymogen act. purified proKLK7, EDANS-DABCYL substrate fluorescence; scaled: vehicle 0, mature enzyme 100. activation, % at 7 µM. hit rate 68% among 3,200;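 active means activation, as change over the incubation, above the mean of all tested compounds plus 3 SD, cut at about 13% in these data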
EDANS-DABCYL int: EDANS-DABCYL substrate optical interference, artefact control for kallikrein-7 zymogen activator project, biochemical, fluorescence intensity, high throughput | shares compounds with KLK7 zymogen act | no enzyme, 4 h; solvent 0%, active enzyme control 100% | activation, % at 7 µM | hit rate 80% among 3,200;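 active means activation above the all-compound mean plus 3 SD, ignoring values outside control-based bounds, cut at about 4.8% in these data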;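 further: value is the 4 h activation minus the activation read at time zero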
Starred values were filed as active, the others as inactive; / = no result shown.

SMILES	CRFBP-R2 block	Tn7 DDE FP	DDE Tn6 FP inh	CRFR2-BP ag	KLK7 zymogen act	NRP1-CendR mod	proKLK7 act conf	EDANS-DABCYL int
COc1ccc2c(c1)c1ncn(CCN3CCCCC3)c(=O)c1n2C	-16	5	-9	-3	17*	11	1	0
O=c1nc2ccc(Cl)cn2c2ccc(S(=O)(=O)N3CCOCC3)cc12	15	1	2	2	20*	-7	70*	78*
CCOC(=O)c1nn(-c2ccc(F)cc2)c2nc(-c3ccccc3)c(C#N)c(=O)n12	8	0	2	1	40*	-4	138*	146*
CN1c2ccccc2-c2nc3ccccc3n2C1c1ccccn1 (stereo not drawn)	16	-2	-2	-4	34*	4	7	3
CCOC(=O)[C@@]12CCCC=C1N(CCc1ccc(Cl)cc1)C(=O)[C@H]2CC(=O)NCC1CCCCC1	/	4	12	/	0	/	/	/
CN(C)c1oc(-c2cccs2)nc1C#N	8	6	-4	-2	39*	-5	65*	82*
CCOc1cc(C2C(C#N)=C(N)OC3=C2C(=O)CC(C)(C)C3)cc([N+](=O)[O-])c1O (stereo not drawn)	-15	-2	6	4	0	18	/	/
O=C(CCNS(=O)(=O)c1ccc(Br)cc1)N1CCCCCCC1	-5	1	-5	-1	0	-7	/	/
Cc1ccc(C)c(C2NC(=O)c3ccccc3N2)c1 (stereo not drawn)	-7	1	3	1	36*	17	24*	21*
CCCCCCCCN1CN2Cc3ccccc3C2CS1(=O)=O (stereo not drawn)	/	-2	0	/	1	/	/	/
CC(C)(C)NC(=O)C(c1cc2ccccc2o1)n1c(-c2ccc(-c3ccccc3)cc2)nc2ccccc21 (stereo not drawn)	/	3	-2	/	25*	0	-73	-39
COCC(=O)N(C)[C@H]1C[C@H]2c3[nH]c4c(-c5ccc6c(c5)OCO6)cccc4c3CCN2C(=O)[C@H]1[C@H](C)O	/	-1	0	/	1	/	/	/
CC(=O)c1cc(C)ccc1OC(=O)c1cccc2nc(C)oc12	5	-2	2	-2	13*	9	2	1
CNc1nc(-c2ccccc2)c2sccc2n1	/	3	-2	/	26*	3	16*	20*
OCc1ccc(-c2cccc3nccn23)cc1	/	0	1	/	16*	6	15*	14*
CCC(C(=O)Nc1ccccc1N1CCCC1)c1cccc(Cl)c1 (stereo not drawn)	/	-4	-1	/	0	/	/	/
COc1ccc(CCNC(=O)CSc2nc(N)c(C#N)c(-c3cccs3)c2C#N)cc1OC	10	2	4	0	22*	-7	35*	41*
CN(C)CCCn1c(N)c(S(=O)(=O)c2ccccc2)c2nc3ccccc3nc21	6	-6	-4	1	69*	-32	-35	-48
Cc1cccn2cc(-c3c[nH]c4ccccc34)nc12	-3	-3	-7	1	16*	-2	6	2
CC1(C)CC2CN(Cc3ccccc3)S(=O)(=O)N2C1 (stereo not drawn)	/	-4	7	/	/	/	/	/
COc1ccc(CNC(=O)C[C@H]2C[C@H](C(=O)N(C(C)C)C(C)C)[C@@]3(C)c4[nH]c5cc(-c6ccco6)ccc5c4CCN3C2=O)cc1OC	2	-2	3	3	13*	1	12	10*
O=S1(=O)CC2c3ccc(F)cc3CN2CN1Cc1ccccc1 (stereo not drawn)	/	-4	-6	/	0	/	/	/
COc1ccc(N(CC(=O)Nc2ccc(C)cn2)S(=O)(=O)c2c(C)noc2C)cc1	-30	0	-6	0	16*	-5	1	0
O=C(NCCCN1CCOCC1)c1cc2c(=O)[nH]c3ccccc3c2s1	1	1	-1	1	14*	-7	11	12*
CCOC(=O)C1=NN(c2ccccc2)C2C(=O)N(c3ccccc3OC)C(=O)C12 (stereo not drawn)	-22	3	2	-1	19*	9	3	0
SMILES	CRFBP-R2 block	Tn7 DDE FP	DDE Tn6 FP inh	CRFR2-BP ag	KLK7 zymogen act	NRP1-CendR mod	proKLK7 act conf	EDANS-DABCYL int
CCc1cc2c(=O)c(-c3cscn3)coc2c(CN(C)C)c1O	-5	-7	-2	0	30*	-6	63*	71*
O=C(OCCN1CCN(C2CN(Cc3cn(Cc4ccc([N+](=O)[O-])cc4)nn3)S(=O)(=O)C2)CC1)c1cc2ccccc2o1 (stereo not drawn)	/	0	-1	/	0	/	/	/
COC(=O)C1C(O)=C(C=Nc2cccc3ccccc23)C(=O)CC1(C)C (stereo not drawn)	-14	3	8	0	34*	-9	25*	23*
N#Cc1c(N)n(CCc2ccc(F)cc2)c2nc3ccccc3nc12	5	2	9	0	32*	15	-48	-68
CCN(CC)C(=O)CSc1nnc(-c2ccc(C(C)(C)C)cc2)n1Cc1ccco1	/	2	4	/	0	/	/	/
c1ccc(CCNc2ccc3ncc(-c4cccc5ccccc45)n3n2)nc1	/	0	1	/	-13	-9	/	/
COc1ccc(C2C=C(c3ccc(Br)cc3)Nc3nc(N4C(=O)CCC4=O)nn32)cc1 (stereo not drawn)	-12	6	8	34	29*	9	-81	-73
CCCCCCCCN1C(=O)[C@@H](CC(=O)NCCCOC)C[C@@]2(C(=O)OC)C1=C[C@H](C(C)(C)C)O[C@@H]2C	/	2	3	/	0	/	/	/
CCCC1CCC2(CCCN2CCOC(=O)Nc2ccccc2OC)CC1 (stereo not drawn)	/	-7	0	/	/	/	/	/
COc1ccc(/C=C/C(=O)c2ccccc2)cc1COc1ccccc1F	-17	-1	5	1	263*	2	-17	80*
O=C(NC1CCCCN(Cc2ccc(OC(F)(F)F)cc2)C1=O)c1ccc(F)c(F)c1 (stereo not drawn)	/	2	5	/	0	/	/	/
N#Cc1c(-c2ccco2)cc(-c2cccnc2)nc1N	-3	8	8	1	20*	-14	42*	43*
COC(=O)[C@]12C[C@H](CC(=O)NCc3ccc(C)o3)C(=O)N(Cc3ccc4c(c3)OCO4)C1=C[C@H](COCc1ccccc1)O[C@@H]2C	/	-10	-1	/	0	/	/	/
COC(=O)c1cc2c(c3c4cc(C)ccc4n(S(=O)(=O)c4cccc(C)c4)c13)C(=O)N(Cc1ccc(N(C)C)cc1)C2	/	0	-1	/	-1	/	/	/
